Laboratory results reported in ChEMBL document CHEMBL1142153, “Pharmacokinetics and disposition of CS-023 (RO4908463), a novel parenteral carbapenem, in animals” (Antimicrob Agents Chemother, 2007).

Legend:
Rattus norvegicus [1] = assay: Urinary excretion in rat assessed as radioactivity at 10 mg/kg, iv after 24 h; format: ADME, organism-based, Urine; design: dose 10 mg/kg, route intravenous; details: in vivo
How it was run: (§1)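 Rats were dosed i.v. via the tail vein with [14C]CS-023 at 10 mg/kg (4.58 MBq/kg) in saline, then kept in individual metabolic cages for separate urine and feces collection over 7 days. Samples up to 24 h were collected at around 4°C into 0.5 M MOPS pH 6.0, and feces were homogenized. Radioactivity was measured by liquid scintillation counting. Parent drug and metabolite were apportioned by silica TLC (3% NaCl:acetonitrile 2:1) with imaging-plate analysis. n=4.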

Rattus norvegicus [2] = assay: Fecal excretion in rat assessed as radioactivity at 10 mg/kg, iv after 24 h; format: ADME, organism-based; design: dose 10 mg/kg, route intravenous; details: in vivo; how it was run: as §1
Macaca fascicularis [3] = assay: Volume of distribution at steady state in monkey at 10 mg/kg, iv; details: cynomolgus monkey, in vivo, read-out: Vss
[4] = Volume of distribution at steady state in dog at 5 mg/kg, iv; format: ADME, organism-based, Canis lupus familiaris; design: dose 5 mg/kg, route intravenous; details: in vivo, read-out: Vss
How it was run: (§2)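 Single i.v. bolus of CS-023 in saline into the foreleg saphenous vein of dogs at 5, 10 or 25 mg/kg; serial blood from the same vein. Plasma separated at 4°C, mixed 1:1 with 500 mM MOPS pH 6.0 containing internal standard, and analysed by two-column HPLC with UV at 304 nm; linear 1–500 µg/ml. kel from log-linear terminal slope, t1/2 = 0.693/kel; AUC by trapezoids plus Clast/kel; CL = dose/AUC; Vss = CL × MRT. n=3.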

[5] = AUC (0-inf) in rat at 25 mg/kg, iv; format: ADME, organism-based; design: time infinity, dose 25 mg/kg, route intravenous; details: plasma
How it was run: (§3)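 Rats received CS-023 in saline by tail-vein bolus at 10, 25 or 50 mg/kg; jugular blood was drawn serially. Plasma mixed with an equal volume of 500 mM MOPS pH 6.0 containing internal standard, then HPLC with UV at 304 nm (linear 1–500 µg/ml). Log-linear terminal kel gave t1/2; AUC by trapezoidal rule + Clast/kel; CL = dose/AUC0-inf. n=3.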

Macaca fascicularis [6] = assay: Clearance in monkey at 25 mg/kg, iv; details: cynomolgus monkey, in vivo
Macaca fascicularis [7] = assay: AUC (0-inf) in monkey at 10 mg/kg, iv; details: cynomolgus monkey, plasma
[8] = Clearance in rat at 25 mg/kg, iv; format: ADME, organism-based; design: dose 25 mg/kg, route intravenous; details: in vivo; how it was run: as §3
[9] = AUC (0-inf) in dog at 10 mg/kg, iv; format: ADME, organism-based, Canis lupus familiaris; design: dose 10 mg/kg, route intravenous, time infinity; details: plasma; how it was run: as §2
[10] = Volume of distribution at steady state in rat at 10 mg/kg, iv; format: ADME, organism-based; design: dose 10 mg/kg, route intravenous; details: in vivo, read-out: Vss
How it was run: (§4)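 Rats dosed once by tail-vein bolus of CS-023 in saline; blood drawn serially from the jugular vein and plasma separated at 4°C. Plasma mixed 1:1 with 500 mM MOPS pH 6.0 containing p-acetamidophenol internal standard and assayed by HPLC with UV at 304 nm (linear 1 to 500 µg/ml). Vss = CL (dose/AUC0-∞) × mean residence time.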

[11] = Volume of distribution at steady state in rat at 25 mg/kg, iv; format: ADME, organism-based; design: dose 25 mg/kg, route intravenous; details: in vivo, read-out: Vss; how it was run: as §4
[12] = Half life in rat at 10 mg/kg, iv; format: ADME, organism-based; design: dose 10 mg/kg, route intravenous; details: in vivo; how it was run: as §3
[13] = Protein binding in rat serum at 20 ug/ml; format: ADME, cell-free; details: read-out: PPB (converted)
How it was run: (§5)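 Serum was spiked with CS-023 in water to a final 20 or 100 µg/ml and incubated for 5 min at 37°C. It was then ultrafiltered by centrifugation at 2,000 x g for 10 min at room temperature. Drug in serum before filtration (Ct) and in the filtrate (Cf) was measured by HPLC-UV. Bound % = (Ct − Cf)/Ct × 100; n=4.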

[14] = Half life in dog at 5 mg/kg, iv; format: ADME, organism-based, Canis lupus familiaris; design: dose 5 mg/kg, route intravenous; details: in vivo; how it was run: as §2
[15] = AUC (0-inf) in rat at 50 mg/kg, iv; format: ADME, organism-based; design: time infinity, dose 50 mg/kg, route intravenous; details: plasma; how it was run: as §3
[16] = AUC (0-inf) in dog at 25 mg/kg, iv; format: ADME, organism-based, Canis lupus familiaris; design: time infinity, dose 25 mg/kg, route intravenous; details: plasma; how it was run: as §2
[17] = Clearance in rat at 10 mg/kg, iv; format: ADME, organism-based; design: dose 10 mg/kg, route intravenous; details: in vivo; how it was run: as §3
Macaca fascicularis [18] = assay: Clearance in monkey at 5 mg/kg, iv; details: cynomolgus monkey, in vivo
Macaca fascicularis [19] = assay: AUC (0-inf) in monkey at 5 mg/kg, iv; details: cynomolgus monkey, plasma
[20] = Protein binding in rat serum at 100 ug/ml; format: ADME, cell-free; details: read-out: PPB (converted); how it was run: as §5
[21] = Clearance in rat at 50 mg/kg, iv; format: ADME, organism-based; design: dose 50 mg/kg, route intravenous; details: in vivo; how it was run: as §3
[22] = Clearance in dog at 25 mg/kg, iv; format: ADME, organism-based, Canis lupus familiaris; design: dose 25 mg/kg, route intravenous; details: in vivo; how it was run: as §2
[23] = Half life in rat at 25 mg/kg, iv; format: ADME, organism-based; design: dose 25 mg/kg, route intravenous; details: in vivo; how it was run: as §3
[24] = Protein binding in dog serum at 20 ug/ml; format: ADME, cell-free, Canis lupus familiaris; details: read-out: PPB; how it was run: as §5
Macaca fascicularis [25] = assay: AUC (0-inf) in monkey at 25 mg/kg, iv; details: cynomolgus monkey, plasma
[26] = AUC (0-inf) in dog at 5 mg/kg, iv; format: ADME, organism-based, Canis lupus familiaris; design: time infinity, dose 5 mg/kg, route intravenous; details: plasma; how it was run: as §2
[27] = AUC (0-inf) in rat at 10 mg/kg, iv; format: ADME, organism-based; design: dose 10 mg/kg, route intravenous, time infinity; details: plasma; how it was run: as §3
Macaca fascicularis [28] = assay: Volume of distribution at steady state in monkey at 25 mg/kg, iv; details: cynomolgus monkey, in vivo, read-out: Vss
[29] = Volume of distribution at steady state in dog at 10 mg/kg, iv; format: ADME, organism-based, Canis lupus familiaris; design: dose 10 mg/kg, route intravenous; details: in vivo, read-out: Vss; how it was run: as §2
Macaca fascicularis [30] = assay: Volume of distribution at steady state in monkey at 5 mg/kg, iv; details: cynomolgus monkey, in vivo, read-out: Vss
[31] = Clearance in dog at 5 mg/kg, iv; format: ADME, organism-based, Canis lupus familiaris; design: dose 5 mg/kg, route intravenous; details: in vivo; how it was run: as §2
[32] = Half life in dog at 10 mg/kg, iv; format: ADME, organism-based, Canis lupus familiaris; design: dose 10 mg/kg, route intravenous; details: in vivo; how it was run: as §2
[33] = Volume of distribution at steady state in rat at 50 mg/kg, iv; format: ADME, organism-based; design: dose 50 mg/kg, route intravenous; details: in vivo, read-out: Vss; how it was run: as §4
[34] = Half life in rat at 50 mg/kg, iv; format: ADME, organism-based; design: dose 50 mg/kg, route intravenous; details: in vivo; how it was run: as §3
Macaca fascicularis [35] = assay: Half life in monkey at 5 mg/kg, iv; details: cynomolgus monkey, in vivo
Macaca fascicularis [36] = assay: Half life in monkey at 10 mg/kg, iv; details: cynomolgus monkey, in vivo
Macaca fascicularis [37] = assay: Half life in monkey at 25 mg/kg, iv; details: cynomolgus monkey, in vivo
[38] = Volume of distribution at steady state in dog at 25 mg/kg, iv; format: ADME, organism-based, Canis lupus familiaris; design: dose 25 mg/kg, route intravenous; details: in vivo, read-out: Vss; how it was run: as §2
[39] = Half life in dog at 25 mg/kg, iv; format: ADME, organism-based, Canis lupus familiaris; design: dose 25 mg/kg, route intravenous; details: in vivo; how it was run: as §2
Macaca fascicularis [40] = assay: Clearance in monkey at 10 mg/kg, iv; details: cynomolgus monkey, in vivo
Macaca fascicularis [41] = species: Macaca fascicularis; assay: Protein binding in monkey serum at 20 ug/ml; details: cynomolgus monkey, read-out: PPB (converted)
[42] = Protein binding in dog serum at 100 ug/ml; format: ADME, cell-free, Canis lupus familiaris; details: read-out: PPB (converted); how it was run: as §5
[43] = Clearance in dog at 10 mg/kg, iv; format: ADME, organism-based, Canis lupus familiaris; design: dose 10 mg/kg, route intravenous; details: in vivo; how it was run: as §2
Macaca fascicularis [44] = species: Macaca fascicularis; assay: Protein binding in monkey serum at 100 ug/ml; details: cynomolgus monkey, read-out: PPB (converted)

## C[C@@H]1[C@H]([C@H](C(=O)O)[C@@H](C)O)N=C(C(=O)O)[C@H]1S[C@H]1C[C@@H](C(=O)N2CC[C@H](NC(=O)CNC(=N)N)C2)N(C)C1
Rattus norvegicus [1]
  Activity: 31.4%
Rattus norvegicus [2]
  Activity: 1.3%

## C[C@@H](O)[C@H]1C(=O)N2C(C(=O)O)=C(S[C@H]3C[C@@H](C(=O)N4CC[C@H](NC(=O)CNC(=N)N)C4)N(C)C3)[C@H](C)[C@H]12 [TOMOPENEM]
Macaca fascicularis [3]
  Vd: 0.172 L/kg
[4]
  Vd: 0.269 L/kg
[5]
  AUC(0-inf): 28400 ng·h/mL
Macaca fascicularis [6]
  clearance: 1.73 mL/min/kg
Macaca fascicularis [7]
  AUC(0-inf): 104000 ng·h/mL
[8]
  clearance: 15.1 mL/min/kg
[9]
  AUC(0-inf): 39900 ng·h/mL
[10]
  Vd: 0.199 L/kg
[11]
  Vd: 0.218 L/kg
[12]
  half-life: 9.6 min
[13]
  fraction unbound at 20 ug/ml: 0.95
[14]
  half-life: 45 min
[15]
  AUC(0-inf): 55000 ng·h/mL
[16]
  AUC(0-inf): 129000 ng·h/mL
[17]
  clearance: 16.9 mL/min/kg
Macaca fascicularis [18]
  clearance: 1.76 mL/min/kg
Macaca fascicularis [19]
  AUC(0-inf): 48600 ng·h/mL
Rattus norvegicus [1]
  Activity: 29.6%
[20]
  fraction unbound at 100 ug/ml: 0.941
[21]
  clearance: 15.2 mL/min/kg
[22]
  clearance: 3.26 mL/min/kg
[23]
  half-life: 11.4 min
[24]
  fraction unbound at 20 ug/ml: 0.91
Macaca fascicularis [25]
  AUC(0-inf): 244000 ng·h/mL
[26]
  AUC(0-inf): 18800 ng·h/mL
[27]
  AUC(0-inf): 10200 ng·h/mL
Macaca fascicularis [28]
  Vd: 0.184 L/kg
[29]
  Vd: 0.259 L/kg
Macaca fascicularis [30]
  Vd: 0.176 L/kg
Rattus norvegicus [2]
  Activity: 3.1%
[31]
  clearance: 4.44 mL/min/kg
[32]
  half-life: 45 min
[33]
  Vd: 0.22 L/kg
[34]
  half-life: 12 min
Macaca fascicularis [35]
  half-life: 79.2 min
Macaca fascicularis [36]
  half-life: 83.4 min
Macaca fascicularis [37]
  half-life: 86.4 min
[38]
  Vd: 0.228 L/kg
[39]
  half-life: 52.8 min
Macaca fascicularis [40]
  clearance: 1.62 mL/min/kg
Macaca fascicularis [41]
  fraction unbound at 20 ug/ml: 0.844
[42]
  fraction unbound at 100 ug/ml: 0.946
[43]
  clearance: 4.19 mL/min/kg
Macaca fascicularis [44]
  fraction unbound at 100 ug/ml: 0.849
